The values that follow come from ChEMBL document CHEMBL1153433, “Design and synthesis of 2-amino-4-methylpyridine analogues as inhibitors for inducible nitric oxide synthase and in vivo evaluation of [18F]6-(2-fluoropropyl)-4-methyl-pyridin-2-amine as a potential PET tracer for inducible nitric oxide synthase” (J Med Chem, 2009).

What is called IC50 is the concentration at which inhibition is half-maximal.

Assay [1] concerns the target Nitric oxide synthase, inducible (Homo sapiens, UniProt P35228). The assay can be described thus: Inhibition of human recombinant iNOS using 1 mM […] and 2 uM L-arginine after 30 mins. A digest of the protocol: (§1)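 Recombinant human NOS, scintillation proximity kit. Buffer: 50 mM Tris pH 7.4, 1.0 mM NADPH, 3.8 μM each of FMN, FAD and tetrahydrobiopterin, 2.0 mM DTT, 2.0 μM L-arginine. eNOS and nNOS buffer also had 20 μg/mL calmodulin and 1 mM CaCl2. Started with [3H]arginine, 30 min at room temperature, stopped with yttrium-silicate arginine-binding beads, counted after 2 h settling. IC50 mean ± SD, N ≥ 3.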

The target of the next assay is T1, Nitric oxide synthase 3 (Homo sapiens, UniProt P29474).
T1 sequence (P29474 whole entry): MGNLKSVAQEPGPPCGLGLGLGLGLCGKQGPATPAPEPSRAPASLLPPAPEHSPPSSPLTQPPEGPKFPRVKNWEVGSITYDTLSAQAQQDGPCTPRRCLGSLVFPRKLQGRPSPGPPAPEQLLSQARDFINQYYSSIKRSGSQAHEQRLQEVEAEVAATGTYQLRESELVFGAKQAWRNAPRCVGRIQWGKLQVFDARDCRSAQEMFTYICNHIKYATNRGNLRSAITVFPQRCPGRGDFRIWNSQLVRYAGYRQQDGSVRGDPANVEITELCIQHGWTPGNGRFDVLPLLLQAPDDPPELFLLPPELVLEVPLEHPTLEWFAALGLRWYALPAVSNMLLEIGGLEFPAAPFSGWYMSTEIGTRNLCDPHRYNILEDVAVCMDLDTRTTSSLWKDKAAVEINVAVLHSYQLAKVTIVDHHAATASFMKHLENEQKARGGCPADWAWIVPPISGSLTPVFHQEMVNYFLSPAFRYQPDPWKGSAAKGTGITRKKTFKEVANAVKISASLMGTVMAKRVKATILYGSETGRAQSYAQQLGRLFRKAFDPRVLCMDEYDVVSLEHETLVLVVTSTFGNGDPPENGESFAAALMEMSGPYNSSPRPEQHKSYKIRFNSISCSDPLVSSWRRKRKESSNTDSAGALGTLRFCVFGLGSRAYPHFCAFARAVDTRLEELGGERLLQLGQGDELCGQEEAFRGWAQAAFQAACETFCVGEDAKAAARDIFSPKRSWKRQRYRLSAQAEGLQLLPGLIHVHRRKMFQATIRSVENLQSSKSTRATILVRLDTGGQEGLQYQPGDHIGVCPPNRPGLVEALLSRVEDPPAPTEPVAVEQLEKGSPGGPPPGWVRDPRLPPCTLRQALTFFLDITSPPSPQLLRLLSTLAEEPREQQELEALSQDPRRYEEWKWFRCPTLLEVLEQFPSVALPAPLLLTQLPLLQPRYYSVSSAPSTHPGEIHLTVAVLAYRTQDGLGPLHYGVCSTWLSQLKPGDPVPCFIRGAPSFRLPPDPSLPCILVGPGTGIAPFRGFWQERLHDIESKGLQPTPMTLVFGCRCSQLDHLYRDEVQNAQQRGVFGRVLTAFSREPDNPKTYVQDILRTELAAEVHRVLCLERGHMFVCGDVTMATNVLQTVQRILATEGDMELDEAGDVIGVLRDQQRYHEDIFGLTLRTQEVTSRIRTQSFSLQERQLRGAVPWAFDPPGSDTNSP
The assay can be described thus: Inhibition of human recombinant eNOS using 1 mM […] and 2 uM L-arginine after 30 mins. A digest of the protocol:
as §1

The next assay concerns the target Nitric oxide synthase 1 (Homo sapiens, UniProt P29475). Description: Inhibition of human recombinant nNOS using 1 mM […] and 2 uM L-arginine after 30 mins. The method, boiled down:
as §1

Sequence of Nitric oxide synthase, inducible (P35228 whole entry): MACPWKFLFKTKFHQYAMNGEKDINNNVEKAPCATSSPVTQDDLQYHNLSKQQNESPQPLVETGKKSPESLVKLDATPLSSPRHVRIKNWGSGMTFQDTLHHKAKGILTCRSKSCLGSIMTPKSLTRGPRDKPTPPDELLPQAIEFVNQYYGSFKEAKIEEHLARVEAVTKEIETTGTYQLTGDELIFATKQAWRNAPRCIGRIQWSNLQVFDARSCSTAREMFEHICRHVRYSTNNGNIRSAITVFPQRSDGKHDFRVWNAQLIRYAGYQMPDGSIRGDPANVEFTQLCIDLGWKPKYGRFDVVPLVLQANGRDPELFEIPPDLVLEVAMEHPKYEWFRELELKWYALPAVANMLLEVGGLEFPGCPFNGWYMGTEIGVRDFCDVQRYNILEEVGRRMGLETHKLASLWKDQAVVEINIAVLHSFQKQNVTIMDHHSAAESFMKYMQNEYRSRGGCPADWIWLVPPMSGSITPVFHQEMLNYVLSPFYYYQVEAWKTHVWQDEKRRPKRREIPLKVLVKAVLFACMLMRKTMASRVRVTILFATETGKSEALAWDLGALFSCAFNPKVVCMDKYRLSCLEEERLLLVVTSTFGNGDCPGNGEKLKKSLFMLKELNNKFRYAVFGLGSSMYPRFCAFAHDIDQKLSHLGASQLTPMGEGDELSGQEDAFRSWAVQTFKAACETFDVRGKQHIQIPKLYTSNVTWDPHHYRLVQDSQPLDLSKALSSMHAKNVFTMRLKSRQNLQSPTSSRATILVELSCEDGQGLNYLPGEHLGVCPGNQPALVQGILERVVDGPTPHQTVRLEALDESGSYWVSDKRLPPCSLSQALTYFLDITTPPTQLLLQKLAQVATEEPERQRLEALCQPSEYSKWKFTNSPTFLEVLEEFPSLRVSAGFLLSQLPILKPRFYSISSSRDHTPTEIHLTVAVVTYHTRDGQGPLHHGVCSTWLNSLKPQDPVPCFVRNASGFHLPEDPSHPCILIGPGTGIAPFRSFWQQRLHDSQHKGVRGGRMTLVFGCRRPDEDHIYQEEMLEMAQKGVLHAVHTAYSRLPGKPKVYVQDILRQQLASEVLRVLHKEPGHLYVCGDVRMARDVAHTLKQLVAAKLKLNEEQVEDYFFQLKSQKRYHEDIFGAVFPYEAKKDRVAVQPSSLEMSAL
Sequence of Nitric oxide synthase 1 (P29475 whole entry): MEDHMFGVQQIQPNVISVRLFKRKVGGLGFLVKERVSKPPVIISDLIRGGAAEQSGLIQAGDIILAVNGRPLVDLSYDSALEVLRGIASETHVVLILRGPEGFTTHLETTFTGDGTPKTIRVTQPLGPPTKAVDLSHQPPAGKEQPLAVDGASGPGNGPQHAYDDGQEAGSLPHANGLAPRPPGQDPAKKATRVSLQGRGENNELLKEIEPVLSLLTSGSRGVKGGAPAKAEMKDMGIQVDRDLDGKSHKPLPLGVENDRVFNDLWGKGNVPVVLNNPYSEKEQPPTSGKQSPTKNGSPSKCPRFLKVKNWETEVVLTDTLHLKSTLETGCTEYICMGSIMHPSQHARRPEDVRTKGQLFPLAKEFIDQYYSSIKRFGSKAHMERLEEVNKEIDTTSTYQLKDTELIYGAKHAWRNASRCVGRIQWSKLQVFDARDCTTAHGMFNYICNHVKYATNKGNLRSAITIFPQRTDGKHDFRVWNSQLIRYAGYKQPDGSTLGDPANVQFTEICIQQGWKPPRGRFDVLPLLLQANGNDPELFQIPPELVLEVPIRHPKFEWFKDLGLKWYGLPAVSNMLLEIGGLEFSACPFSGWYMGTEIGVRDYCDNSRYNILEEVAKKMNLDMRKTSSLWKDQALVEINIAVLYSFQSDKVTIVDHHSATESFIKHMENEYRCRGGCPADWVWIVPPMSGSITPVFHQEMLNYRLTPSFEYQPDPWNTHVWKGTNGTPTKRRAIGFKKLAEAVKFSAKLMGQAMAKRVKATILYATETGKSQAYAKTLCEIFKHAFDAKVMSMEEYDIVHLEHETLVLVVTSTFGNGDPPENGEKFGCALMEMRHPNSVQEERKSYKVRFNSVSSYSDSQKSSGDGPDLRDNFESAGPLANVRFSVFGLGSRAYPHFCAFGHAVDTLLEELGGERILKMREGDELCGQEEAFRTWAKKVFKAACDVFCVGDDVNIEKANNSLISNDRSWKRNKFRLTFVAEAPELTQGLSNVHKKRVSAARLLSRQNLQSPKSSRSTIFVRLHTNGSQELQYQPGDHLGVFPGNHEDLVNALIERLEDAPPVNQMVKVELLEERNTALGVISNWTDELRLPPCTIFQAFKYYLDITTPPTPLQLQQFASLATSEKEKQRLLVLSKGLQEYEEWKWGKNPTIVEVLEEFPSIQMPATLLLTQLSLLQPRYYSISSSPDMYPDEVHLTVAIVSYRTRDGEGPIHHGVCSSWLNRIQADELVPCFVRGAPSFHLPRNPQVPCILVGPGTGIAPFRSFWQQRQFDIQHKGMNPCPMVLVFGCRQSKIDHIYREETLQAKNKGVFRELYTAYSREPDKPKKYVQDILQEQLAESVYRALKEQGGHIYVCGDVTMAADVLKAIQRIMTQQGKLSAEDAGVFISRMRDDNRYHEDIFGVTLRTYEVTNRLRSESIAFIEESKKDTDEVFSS

Turning to `Cc1cc(N)nc(CCCF)c1`, the IC50 in assay [1] turned out to be 57.6 nM; at Nitric oxide synthase 3, 1430 nM; at Nitric oxide synthase 1 it was 514 nM.
As to `Cc1cc(N)nc(CC(C)CCF)c1` (stereo not drawn), in assay [1], the IC50 was 731 nM.
Consider `Cc1cc(N)nc(CC(C)F)c1` (stereo not drawn), for which the IC50 in assay [1] turned out to be 220 nM; at Nitric oxide synthase 3, 1500 nM.
With `Cc1cc(N)nc(CC(C)OCCF)c1` (stereo not drawn), the IC50 in assay [1] was greater than 5000 nM.
Still for that read-out and setting: in the case of `COCCC(C)Cc1cc(C)cc(N)n1` (stereo not drawn) it was greater than 5000 nM; in that of `CSCCC(C)Cc1cc(C)cc(N)n1` (stereo not drawn), greater than 5000 nM; in that of `COC(C)Cc1cc(C)cc(N)n1` (stereo not drawn), greater than 5000 nM.
The same measure, in the same setting: in the case of `Cc1cc(N)nc(CC(C)O)c1` (stereo not drawn) it was 1780 nM; in that of `C/C=C/c1cc(C)cc(N)n1`, 282 nM.
The same measure, in the same setting: in the case of `Cc1cc(N)nc(CCCCF)c1` it was 170 nM.
